Experimental data: ChEMBL document CHEMBL1123822, “Lysosomotropic agents. 7. Broad-spectrum antifungal activity of lysosomotropic detergents” (1987)
Values after ≈ are worked out from the molar mass of the structure shown.

Experiments:
Format in all cases: functional
[1] = system: Cephalosporium; assay: The compound was evaluated for zone inhibition against Cephalosporium sp (MF4641) using disk diffusion assay
How it was run: (§1)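 Disk diffusion: 25 μL of 250 μg/mL drug in methanol on 6.2 mm paper disks, dried at room temperature, placed on seeded agar and rewet with 25 μL 10% aqueous Me₂SO. Zones were read after overnight incubation, ±1 mm. Media were unbuffered, pH ca. 4.5–5.6: potato dextrose agar for filamentous fungi, Sabouraud dextrose for yeasts, unless YNB (76 mM ammonium sulfate, sole nitrogen source) or YED is named. Zone edges were scored fuzzy, slightly hazy, hazy or very hazy.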

[2] = system: Aspergillus fumigatus; assay: The compound was tested for antifungal activity against Aspergillus fumigatus MF4839 using agar dilution assay
How it was run: (§2)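 Standardized agar dilution in Kimmig agar with 5% glycerol. Lysosomotropic detergents solubilized in 10% Me₂SO. Twofold serial dilutions in sterile distilled water gave final agar concentrations of 128 to 0.06 μg/mL. Stated error ±1 dilution stage.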

[3] = system: Saccharomyces cerevisiae; assay: The compound was tested for antifungal activity against Saccharomyces cerevisiae MY1027 using agar dilution assay
How it was run: (§3)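 Standardized agar dilution on Kimmig agar with 5% glycerol. Detergents solubilized in 10% Me2SO; desoxycholate-stabilized amphotericin B diluted and titrated in sterile distilled water. Twofold dilutions in sterile distilled water gave final agar concentrations of 128 to 0.06 μg/mL. Error limit ±1 dilution stage.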

[4] = system: Naganishia albida; assay: The compound was evaluated for zone inhibition against Cryptococcus albidus MY1070 using disk diffusion assay; 23 Fuzzy edges; how it was run: as §1
[5] = system: Papiliotrema laurentii; assay: The compound was evaluated for zone inhibition against Cryptococcus laurentii MY1077 using disk diffusion assay; 22 Fuzzy edges
How it was run: (§4)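 Filter-paper disks (6.2 mm) loaded with 25 μL of a 250 μg/mL methanol solution, dried at room temperature, laid on seeded agar and rewet with 25 μL 10% aqueous Me₂SO. Media were unbuffered, pH ca. 4.5–5.6: potato dextrose agar for filamentous fungi, sabouraud dextrose agar for yeasts, unless noted. Inhibition zone diameter read after overnight incubation, ±1 mm. Zone edges scored fuzzy, slightly hazy, hazy or very hazy.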

[6] = system: Saccharomyces cerevisiae; assay: The compound was evaluated for mean zone diameter (inhibition) against yeast at the concentration of 62.5 ug/mL
How it was run: (§5)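 Filter-paper disk diffusion (6.2 mm disks) with drug in methanol at the stated level, 25 μL per disk. Disks were air-dried at room temperature, laid on seeded agar, rewet with 25 μL 10% aqueous Me₂SO and incubated overnight. Media were unbuffered, pH ca. 4.5–5.6. The panel was 21 yeasts and 21 filamentous fungi. Zones of 0 mm were excluded from means.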

[7] = system: Rhizomucor miehei; assay: The compound was evaluated for zone inhibition against Rhizomucor miehei (MF4784) using disk diffusion assay; how it was run: as §4
[8] = system: Kluyveromyces marxianus; assay: The compound was tested for antifungal activity against Candida pseudotropicalis MY1040 using agar dilution assay; how it was run: as §2
[9] = system: Candida tropicalis; assay: The compound was tested for antifungal activity against Candida tropicalis MY1012 using agar dilution assay; how it was run: as §3
[10] = system: Papiliotrema laurentii; assay: The compound was evaluated for zone inhibition against Cryptococcus laurentii MY1074 using disk diffusion assay; 16 slightly hazy; how it was run: as §4
[11] = system: Nakaseomyces glabratus; assay: The compound was tested for antifungal activity against Torulopsis glabrata MY1059 using agar dilution assay; how it was run: as §3
[12] = system: Candida albicans; assay: The compound was tested for antifungal activity against Candida stellatoidea MY1017 using agar dilution assay; how it was run: as §3
[13] = system: Kluyveromyces marxianus; assay: The compound was evaluated for zone inhibition against Kluyveromyces fragilis MY1113 using disk diffusion assay; 13 Fuzzy edges; how it was run: as §4
[14] = system: Aspergillus flavus; assay: The compound was tested for antifungal activity against Aspergillus flavus MF0383 using agar dilution assay; how it was run: as §2
[15] = system: Nakaseomyces glabratus; assay: The compound was evaluated for zone inhibition against Torulopsis glabrata MY1062 using disk diffusion assay; how it was run: as §4
[16] = system: Penicillium; assay: The compound was evaluated for zone inhibition against Penicillium sp (MF5020) using disk diffusion assay; 21 Fuzzy edges; how it was run: as §4
[17] = system: Saccharomyces cerevisiae; assay: The compound was evaluated for zone inhibition against Saccharomyces cerevisiae MY410 using disk diffusion assay; 9 Fuzzy edges; how it was run: as §4
[18] = system: Trichoderma; assay: The compound was evaluated for zone inhibition against Trichoderma sp (MF4064) using disk diffusion assay; how it was run: as §4
[19] = system: Candida tropicalis; assay: The compound was tested for antifungal activity against Candida tropicalis MY1011 using agar dilution assay; how it was run: as §3
[20] = system: Penicillium; assay: The compound was evaluated for zone inhibition against Penicillium sp (MF5016) using disk diffusion assay; 25 Fuzzy edges; how it was run: as §4
[21] = system: Candida albicans; assay: The compound was tested for antifungal activity against Candida albicans MY1058 using agar dilution assay; how it was run: as §2
[22] = system: Meyerozyma guilliermondii; assay: The compound was tested for antifungal activity against Candida guilliermondii MY1019 using agar dilution assay; how it was run: as §2
[23] = system: Saccharomyces cerevisiae; assay: The compound was evaluated for zone inhibition against Saccharomyces cerevisiae YED MY34 using disk diffusion assay; how it was run: as §4
[24] = system: Fusarium oxysporum; assay: The compound was evaluated for zone inhibition against Fusarium oxysporum (MF4014) using disk diffusion assay; how it was run: as §4
[25] = system: Ustilago maydis; assay: The compound was evaluated for zone inhibition against Ustilago zeae (MF1996) using disk diffusion assay; 28 Fuzzy edges; how it was run: as §4
[26] = system: Cercospora beticola; assay: The compound was evaluated for zone inhibition against Cercospora beticola (MF4608) using disk diffusion assay; 22 Fuzzy edges; how it was run: as §1
[27] = system: Penicillium italicum; assay: The compound was tested for antifungal activity against Penicillium italicum MF2819 using agar dilution assay; how it was run: as §3
[28] = system: Cryptococcus neoformans; assay: The compound was tested for antifungal activity against Cryptococcus neoformans MY1051 using agar dilution assay; how it was run: as §3
[29] = system: Candida tropicalis; assay: The compound was evaluated for zone inhibition against Candida tropicalis MY1012 using disk diffusion assay; 25 Fuzzy edges; how it was run: as §1
[30] = system: Diutina rugosa; assay: The compound was tested for antifungal activity against Candida rugosa MY1022 using agar dilution assay; how it was run: as §2
[31] = system: Saccharomyces cerevisiae; assay: The compound was evaluated for mean zone diameter (inhibition) against yeast at the concentration of 125 ug/mL; how it was run: as §5
[32] = system: Pichia kudriavzevii; assay: The compound was tested for antifungal activity against Candida krusei MY1020 using agar dilution assay; how it was run: as §2
[33] = system: Trichoderma viride; assay: The compound was evaluated for zone inhibition against Trichoderma lignorum (MF3560) using disk diffusion assay; 24 Fuzzy edges; how it was run: as §4
[34] = system: Candida albicans; assay: The compound was tested for antifungal activity against Candida albicans MY0992 using agar dilution assay; how it was run: as §2
[35] = system: Candida albicans; assay: The compound was tested for antifungal activity against Candida albicans MY1055 using agar dilution assay; how it was run: as §2
[36] = system: Penicillium; assay: The compound was evaluated for zone inhibition against Penicillium sp (MF5014) using disk diffusion assay; 22 Fuzzy edges; how it was run: as §4
[37] = system: Candida parapsilosis; assay: The compound was tested for antifungal activity against Candida parapsilosis MY1009 using agar dilution assay; conditions: Lodderomyces parapsilosis; how it was run: as §2
[38] = system: Saccharomyces cerevisiae; assay: The compound was evaluated for mean zone diameter (inhibition) against yeast at the concentration of 250 ug/mL; how it was run: as §5
[39] = system: Candida albicans; assay: The compound was tested for antifungal activity against Candida albicans MY1013 using agar dilution assay; how it was run: as §2
[40] = system: Candida albicans; assay: The compound was tested for antifungal activity against Candida albicans My1029 using agar dilution assay; how it was run: as §2
[41] = system: Candida parapsilosis; assay: The compound was tested for antifungal activity against Candida parapsilosis MY1010 using agar dilution assay; conditions: Lodderomyces parapsilosis; how it was run: as §2
[42] = system: Cryptococcus neoformans; assay: The compound was tested for antifungal activity against Cryptococcus neoformans MY1146 using agar dilution assay; how it was run: as §3
[43] = system: Phoma; assay: The compound was evaluated for zone inhibition against Phoma sp (MF4332) using disk diffusion assay; 23 Fuzzy edges; how it was run: as §4

CCCCCCCCCCCCn1ccnc1 showed an Inhibition zone [1] of 13 mm, an MIC [2] of 16 µg/mL (≈ 67.7 µM) and an MIC [3] of 8 µg/mL (≈ 33.8 µM). For the same molecule, the Inhibition zone [4] was 23 mm, the Inhibition zone [5] was 22 mm and the Inhibition zone [6] was 14.4 mm. The Inhibition zone [7] was 15 mm, the MIC [8] was 16 µg/mL (≈ 67.7 µM) and the MIC [9] was 8 µg/mL (≈ 33.8 µM). The Inhibition zone [10] was 16 mm, the MIC [11] was 16 µg/mL (≈ 67.7 µM) and the MIC [12] was 16 µg/mL (≈ 67.7 µM). It also gave an Inhibition zone [13] of 13 mm, an MIC [14] of 16 µg/mL (≈ 67.7 µM) and an Inhibition zone [15] of 11 mm. The Inhibition zone [16] was 21 mm, the Inhibition zone [17] was 9 mm and the Inhibition zone [18] was 18 mm. The MIC [19] was 32 µg/mL (≈ 135 µM), the Inhibition zone [20] was 25 mm and the MIC [21] was 32 µg/mL (≈ 135 µM). For the same molecule, the MIC [22] was 16 µg/mL (≈ 67.7 µM), the Inhibition zone [23] was 15 mm and the Inhibition zone [24] was 18 mm. For the same molecule, the Inhibition zone [25] was 28 mm, the Inhibition zone [26] was 22 mm and the MIC [27] was 4 µg/mL (≈ 16.9 µM). It also gave an MIC [28] of 4 µg/mL (≈ 16.9 µM), an Inhibition zone [29] of 25 mm and an MIC [30] of 32 µg/mL (≈ 135 µM). The Inhibition zone [31] was 15.8 mm, the MIC [32] was 32 µg/mL (≈ 135 µM) and the Inhibition zone [33] was 24 mm. It also gave an MIC [34] of 32 µg/mL (≈ 135 µM), an MIC [35] of 32 µg/mL (≈ 135 µM) and an Inhibition zone [36] of 22 mm. The MIC [37] was 32 µg/mL (≈ 135 µM), the Inhibition zone [38] was 16.8 mm and the MIC [39] was 16 µg/mL (≈ 67.7 µM). For the same molecule, the MIC [40] was 32 µg/mL (≈ 135 µM), the MIC [41] was 16 µg/mL (≈ 67.7 µM) and the MIC [42] was 4 µg/mL (≈ 16.9 µM). The Inhibition zone [43] was 23 mm.
